Data reported in ChEMBL document CHEMBL1140876, “Synthesis and antibacterial property of quinolines with potent DNA gyrase activity” (2009).
≈ marks a conversion by molar mass, not a printed value. Calls of active or inactive are those of the source. The rule behind the calls is not given here.

Experiments:
[1] = tested on: Salmonella typhimurium; assay: Antimicrobial activity against Salmonella Typhimurium at 25 ug after 24 hrs by disk diffusion method; format: functional, Salmonella enterica subsp. enterica serovar Typhimurium; details: Salmonella enterica, read-out: IZ
Outline: (§1)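 Inoculum made in 0.85% saline against McFarland standard, swabbed evenly onto nutrient agar; sterile filter-paper discs set equidistant and loaded with equal volumes of drug at varying amounts; zone of inhibition measured after 24 h at 37 °C; ciprofloxacin reference.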

[2] = Inhibition of DNA gyrase assessed as pBR322 DNA relaxation at 1 uM
Outline: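 Relaxation without ATP: gyrase (60 nM) with supercoiled pBR322 DNA (6 nM) and drug at […] for 1 h at 37 °C; relaxation judged by gel. Ciprofloxacin, novobiocin and nalidixic acid comparators.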

[3] = tested on: Klebsiella pneumoniae; assay: Antimicrobial activity against Klebsiella pneumoniae at 20 ug after 24 hrs by disk diffusion method; format: functional; details: read-out: IZ; outline: as §1
[4] = tested on: Bacillus subtilis; assay: Antimicrobial activity against Bacillus subtilis at 5 ug after 24 hrs by disk diffusion method; format: functional; details: read-out: IZ; outline: as §1
[5] = tested on: Escherichia coli; assay: Antimicrobial activity against Escherichia coli at 15 ug after 24 hrs by disk diffusion method; format: functional; details: read-out: IZ; outline: as §1
[6] = tested on: Pseudomonas aeruginosa; assay: Antimicrobial activity against Pseudomonas aeruginosa at 20 ug after 24 hrs by disk diffusion method; format: functional; details: read-out: IZ; outline: as §1
[7] = Inhibition of DNA gyrase assessed as conversion of relaxed pBR322 to supercoiled form
Outline: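 Supercoiling in 15 µL reactions: gyrase assay buffer, 150 ng relaxed pBR322, 2–3 µL purified DNA gyrase, 3 h at 37 °C (E. coli); stopped with 50% glycerol/0.25% bromophenol blue; 1% agarose in 1× TBE pH 8.3, 90 V 3 h; ethidium bromide stain; supercoiled band brightness by densitometry. Ciprofloxacin comparator.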

[8] = tested on: Bacillus subtilis; assay: Antimicrobial activity against Bacillus subtilis at 25 ug after 24 hrs by disk diffusion method; format: functional; details: read-out: IZ; outline: as §1
[9] = tested on: Klebsiella pneumoniae; assay: Antimicrobial activity against Klebsiella pneumoniae at 25 ug after 24 hrs by disk diffusion method; format: functional; details: read-out: IZ; outline: as §1
[10] = tested on: Klebsiella pneumoniae; assay: Antimicrobial activity against Klebsiella pneumoniae by broth microdilution assay; format: functional
Outline: (§2)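 Broth microdilution per NCCLS 1997 in 96-well plate; final inoculum 10^5 cfu/mL; incubated 35.7 °C in air 18–20 h; MIC read as lowest concentration with no visible growth.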

[11] = tested on: Bacillus subtilis; assay: Antimicrobial activity against Bacillus subtilis at 10 ug after 24 hrs by disk diffusion method; format: functional; details: read-out: IZ; outline: as §1
[12] = tested on: Escherichia coli; assay: Antimicrobial activity against Escherichia coli at 10 ug after 24 hrs by disk diffusion method; format: functional; details: read-out: IZ; outline: as §1
[13] = tested on: Salmonella typhimurium; assay: Antimicrobial activity against Salmonella Typhimurium at 5 ug after 24 hrs by disk diffusion method; format: functional, Salmonella enterica subsp. enterica serovar Typhimurium; details: Salmonella enterica, read-out: IZ; outline: as §1
[14] = tested on: Salmonella typhimurium; assay: Antimicrobial activity against Salmonella Typhimurium at 10 ug after 24 hrs by disk diffusion method; format: functional, Salmonella enterica subsp. enterica serovar Typhimurium; details: Salmonella enterica, read-out: IZ; outline: as §1
[15] = tested on: Salmonella typhi; assay: Antimicrobial activity against Salmonella typhi by broth microdilution assay; format: functional, Salmonella enterica subsp. enterica serovar Typhi; details: Salmonella enterica
Outline: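 Broth microdilution in 96-well plates following the NCCLS 1997 protocol. Final inoculum was 10^5 cfu/mL, with a control organism run alongside. Plates were incubated at 35.7 °C in air for 18–20 h. MIC is the lowest concentration with no visible growth.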

[16] = tested on: Salmonella typhimurium; assay: Antimicrobial activity against Salmonella Typhimurium at 20 ug after 24 hrs by disk diffusion method; format: functional, Salmonella enterica subsp. enterica serovar Typhimurium; details: Salmonella enterica, read-out: IZ; outline: as §1
[17] = tested on: Staphylococcus aureus; assay: Antimicrobial activity against Staphylococcus aureus by broth microdilution assay; format: functional; outline: as §2
[18] = tested on: Bacillus subtilis; assay: Antimicrobial activity against Bacillus subtilis at 15 ug after 24 hrs by disk diffusion method; format: functional; details: read-out: IZ; outline: as §1
[19] = tested on: Klebsiella pneumoniae; assay: Antimicrobial activity against Klebsiella pneumoniae at 5 ug after 24 hrs by disk diffusion method; format: functional; details: read-out: IZ; outline: as §1
[20] = tested on: Pseudomonas aeruginosa; assay: Antimicrobial activity against Pseudomonas aeruginosa at 10 ug after 24 hrs by disk diffusion method; format: functional; details: read-out: IZ; outline: as §1
[21] = tested on: Staphylococcus aureus; assay: Antimicrobial activity against Staphylococcus aureus at 15 ug after 24 hrs by disk diffusion method; format: functional; details: read-out: IZ; outline: as §1
[22] = tested on: Staphylococcus aureus; assay: Antimicrobial activity against Staphylococcus aureus at 5 ug after 24 hrs by disk diffusion method; format: functional; details: read-out: IZ; outline: as §1
[23] = tested on: Klebsiella pneumoniae; assay: Antimicrobial activity against Klebsiella pneumoniae at 10 ug after 24 hrs by disk diffusion method; format: functional; details: read-out: IZ; outline: as §1
[24] = tested on: Staphylococcus aureus; assay: Antimicrobial activity against Staphylococcus aureus at 25 ug after 24 hrs by disk diffusion method; format: functional; details: read-out: IZ; outline: as §1
[25] = tested on: Staphylococcus aureus; assay: Antimicrobial activity against Staphylococcus aureus at 20 ug after 24 hrs by disk diffusion method; format: functional; details: read-out: IZ; outline: as §1
[26] = tested on: Bacillus subtilis; assay: Antimicrobial activity against Bacillus subtilis by broth microdilution assay; format: functional; outline: as §2
[27] = tested on: Pseudomonas aeruginosa; assay: Antimicrobial activity against Pseudomonas aeruginosa at 15 ug after 24 hrs by disk diffusion method; format: functional; details: read-out: IZ; outline: as §1
[28] = tested on: Klebsiella pneumoniae; assay: Antimicrobial activity against Klebsiella pneumoniae at 15 ug after 24 hrs by disk diffusion method; format: functional; details: read-out: IZ; outline: as §1
[29] = tested on: Salmonella typhimurium; assay: Antimicrobial activity against Salmonella Typhimurium at 15 ug after 24 hrs by disk diffusion method; format: functional, Salmonella enterica subsp. enterica serovar Typhimurium; details: Salmonella enterica, read-out: IZ; outline: as §1
[30] = tested on: Staphylococcus aureus; assay: Antimicrobial activity against Staphylococcus aureus at 10 ug after 24 hrs by disk diffusion method; format: functional; details: read-out: IZ; outline: as §1
[31] = tested on: Pseudomonas aeruginosa; assay: Antimicrobial activity against Pseudomonas aeruginosa at 5 ug after 24 hrs by disk diffusion method; format: functional; details: read-out: IZ; outline: as §1
[32] = tested on: Pseudomonas aeruginosa; assay: Antimicrobial activity against Pseudomonas aeruginosa by broth microdilution assay; format: functional; outline: as §2
[33] = tested on: Pseudomonas aeruginosa; assay: Antimicrobial activity against Pseudomonas aeruginosa at 25 ug after 24 hrs by disk diffusion method; format: functional; details: read-out: IZ; outline: as §1
[34] = tested on: Escherichia coli; assay: Antimicrobial activity against Escherichia coli by broth microdilution assay; format: functional; outline: as §2
[35] = tested on: Bacillus subtilis; assay: Antimicrobial activity against Bacillus subtilis at 20 ug after 24 hrs by disk diffusion method; format: functional; details: read-out: IZ; outline: as §1

## O=C(O)c1cn(C2CC2)c2cc(N3CCNCC3)c(F)cc2c1=O [CIPROFLOXACIN]
[1]
  zone of inhibition at 25 µg/disc: 24 mm
[2]
  Activity: Active
[3]
  zone of inhibition at 20 µg/disc: 34 mm
[4]
  zone of inhibition at 5 µg/disc: 6 mm
[5]
  zone of inhibition at 15 µg/disc: 18 mm
[6]
  zone of inhibition at 20 µg/disc: 20 mm
[7]
  Activity: Active
[8]
  zone of inhibition at 25 µg/disc: 12 mm
[9]
  zone of inhibition at 25 µg/disc: 36 mm
[10]
  MIC50: 0.03 µg/mL (≈ 0.0905 µM)
  MIC90: 0.5 µg/mL (≈ 1.51 µM)
[11]
  zone of inhibition at 10 µg/disc: 7 mm
[12]
  zone of inhibition at 10 µg/disc: 16 mm
[13]
  zone of inhibition at 5 µg/disc: 14 mm
[14]
  zone of inhibition at 10 µg/disc: 16 mm
[15]
  MIC50: 0.04 µg/mL (≈ 0.121 µM)
  MIC90: 0.15 µg/mL (≈ 0.453 µM)
[16]
  zone of inhibition at 20 µg/disc: 22 mm
[17]
  MIC50: 0.5 µg/mL (≈ 1.51 µM)
  MIC90: 1 µg/mL (≈ 3.02 µM)
[18]
  zone of inhibition at 15 µg/disc: 9 mm
[19]
  zone of inhibition at 5 µg/disc: 24 mm
[20]
  zone of inhibition at 10 µg/disc: 14 mm
[21]
  zone of inhibition at 15 µg/disc: 26 mm
[22]
  zone of inhibition at 5 µg/disc: 22 mm
[23]
  zone of inhibition at 10 µg/disc: 26 mm
[24]
  zone of inhibition at 25 µg/disc: 36 mm
[25]
  zone of inhibition at 20 µg/disc: 30 mm
[26]
  MIC50: 0.04 µg/mL (≈ 0.121 µM)
  MIC90: 0.15 µg/mL (≈ 0.453 µM)
[27]
  zone of inhibition at 15 µg/disc: 16 mm
[28]
  zone of inhibition at 15 µg/disc: 30 mm
[29]
  zone of inhibition at 15 µg/disc: 18 mm
[30]
  zone of inhibition at 10 µg/disc: 24 mm
[31]
  zone of inhibition at 5 µg/disc: 12 mm
[32]
  MIC50: 0.125 µg/mL (≈ 0.377 µM)
  MIC90: 1 µg/mL (≈ 3.02 µM)
[33]
  zone of inhibition at 25 µg/disc: 23 mm
[34]
  MIC50: 0.015 µg/mL (≈ 0.0453 µM)
  MIC90: 0.03 µg/mL (≈ 0.0905 µM)
[35]
  zone of inhibition at 20 µg/disc: 10 mm
